Assay results as given in ChEMBL document CHEMBL1150358, “Substituted benzyl-pyrimidines targeting thymidine monophosphate kinase of Mycobacterium tuberculosis: synthesis and in vitro anti-mycobacterial activity” (Bioorg Med Chem, 2008).
Calls of active or inactive are those of the source. The rule behind the calls is not given here.

Columns and labels:
Thymidylate kinase [1] = molecular target: T1, Thymidylate kinase (Mycobacterium tuberculosis, UniProt P9WKE1); experiment: Inhibition of Mycobacterium tuberculosis recombinant TMPK
T1 sequence (P9WKE1 whole entry): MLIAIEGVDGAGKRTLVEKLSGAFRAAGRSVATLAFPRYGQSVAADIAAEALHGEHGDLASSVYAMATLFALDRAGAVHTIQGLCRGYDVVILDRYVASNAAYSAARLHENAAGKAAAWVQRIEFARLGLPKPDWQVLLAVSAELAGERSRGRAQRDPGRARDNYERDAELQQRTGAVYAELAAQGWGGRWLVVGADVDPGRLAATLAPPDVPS

Vero [2] = experiment: Cytotoxicity against african green monkey Vero cells by MTT assay at 400 ug/ml after 72 hrs; type: cell-based; details: chlorocebus sabaeus
Method in brief: (§1)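 Vero cells in DMEM with 10% fetal calf serum plus penicillin/streptomycin; seeded 6 × 10^3 cells/mL, exposed to compounds (range 5–400 µg/mL) 72 h at 37 °C, 5% CO2; MTT 7.5 mg/mL added 4 h, formazan dissolved in 10% SDS/0.01 M HCl, OD 550/570 nm; duplicate, untreated cells as control.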

Thymidylate kinase [3] = molecular target: T2, Thymidylate kinase (Homo sapiens, UniProt P23919); experiment: Inhibition of human TMPK
T2 sequence (P23919 whole entry): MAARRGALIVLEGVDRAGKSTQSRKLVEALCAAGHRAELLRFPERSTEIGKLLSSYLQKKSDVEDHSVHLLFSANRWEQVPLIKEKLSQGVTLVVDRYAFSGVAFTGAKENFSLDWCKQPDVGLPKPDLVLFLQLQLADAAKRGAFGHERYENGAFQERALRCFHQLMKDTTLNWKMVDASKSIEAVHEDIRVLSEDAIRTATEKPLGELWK

[4] = Selectivity index, ratio of Ki for human TMPK to Ki for Mycobacterium tuberculosis recombinant TMPK
Method in brief: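 Selectivity index computed as Ki human TMPK divided by Ki M. tuberculosis TMPK, each Ki from recombinant enzyme assays with ATP and dTMP, mean of three assays.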

[5] = molecular target: T3, Thymidylate kinase (Mycobacterium tuberculosis) (UniProt P9WKE1); experiment: Inhibition of Mycobacterium tuberculosis recombinant TMPK upto 2 mM
T3 sequence (whole entry): T1 sequence (P9WKE1 whole entry)

[6] = molecular target: T3, Thymidylate kinase (Mycobacterium tuberculosis); experiment: Inhibition of Mycobacterium tuberculosis recombinant TMPK upto 0.2 mM
[7] = molecular target: T4, Thymidylate kinase (Homo sapiens) (UniProt P23919); experiment: Inhibition of human TMPK upto 2 mM
T4 sequence (whole entry): T2 sequence (P23919 whole entry)

Vero [8] = experiment: Cytotoxicity against african green monkey Vero cells by MTT assay at 100 ug/ml after 72 hrs; type: cell-based; details: chlorocebus sabaeus; method in brief: as §1

SMILES | Ki (Thymidylate kinase [1]) | Activity (Vero [2]) | also measured
O=C(O)CCCCCc1ccc(Cn2cc(Cl)c(=O)[nH]c2=O)cc1 | 23 µM | Non-toxic | –
Cc1cn(Cc2ccc(CCCCCC(N)=O)cc2)c(=O)[nH]c1=O | 26.5 µM | Non-toxic | –
Cc1cn([C@H]2C[C@H](O)[C@@H](CO)O2)c(=O)[nH]c1=O [DOXRIBTIMINE] | – | Non-toxic | –
Cc1cn(Cc2ccc(C#CCCO)cc2)c(=O)[nH]c1=O | 70 µM | Non-toxic | –
Cc1cn(Cc2ccc(CCCC(=O)O)cc2)c(=O)[nH]c1=O | 13 µM | – | Ki (Thymidylate kinase [3]): 252 µM; Ratio Ki [4]: 19
COC(=O)CCCc1ccc(Cn2cc(Cl)c(=O)[nH]c2=O)cc1 | 59 µM | Non-toxic | –
NC(=O)CCCCCc1ccc(Cn2cc(Br)c(=O)[nH]c2=O)cc1 | 19.5 µM | Non-toxic | –
NC(=O)CCCc1ccc(Cn2ccc(=O)[nH]c2=O)cc1 | – | Non-toxic | Activity [5]: inactive
O=C(O)CCCCCc1ccc(Cn2cc(Br)c(=O)[nH]c2=O)cc1 | 34 µM | Non-toxic | Ki (Thymidylate kinase [3]): 92 µM; Ratio Ki [4]: 3
CCCCc1ccc(Cn2cc(Cl)c(=O)[nH]c2=O)cc1 | – | Non-toxic | Activity [6]: inactive
Cc1cn(Cc2ccc(/C=C/C(=O)O)cc2)c(=O)[nH]c1=O | – | Non-toxic | Activity [5]: inactive
CCCCCCc1ccc(Cn2cc(Br)c(=O)[nH]c2=O)cc1 | – | Non-toxic | Activity [6]: inactive
Cc1cn(Cc2ccc(CCCCO)cc2)c(=O)[nH]c1=O | 51 µM | Non-toxic | –
CCCCc1ccc(Cn2cc(Br)c(=O)[nH]c2=O)cc1 | – | Non-toxic | Activity [6]: inactive
Cc1cn(Cc2ccc(CCC(=O)O)cc2)c(=O)[nH]c1=O | 55 µM | Non-toxic | –
O=c1[nH]c(=O)n([C@H]2C[C@H](O)[C@@H](CO)O2)cc1Br [BROXURIDINE] | 5 µM | Non-toxic | Ki (Thymidylate kinase [3]): 214 µM; Ratio Ki [4]: 43
NC(=O)CCCc1ccc(Cn2cc(Cl)c(=O)[nH]c2=O)cc1 | 39 µM | – | Activity [7]: inactive; Activity (Vero [8]): 10%
Cc1cn(Cc2ccc(CCCCCC(=O)O)cc2)c(=O)[nH]c1=O | 47 µM | Non-toxic | –
Cc1cn(Cc2ccc(CCCCC(N)=O)cc2)c(=O)[nH]c1=O | 55 µM | Non-toxic | –

SMILES | Ki (Thymidylate kinase [1]) | Activity (Vero [2]) | also measured
NC(=O)CCCCCc1ccc(Cn2cc(Cl)c(=O)[nH]c2=O)cc1 | 26 µM | Non-toxic | –
O=C(O)CCCc1ccc(Cn2cc(Br)c(=O)[nH]c2=O)cc1 | 10 µM | – | Ki (Thymidylate kinase [3]): 293 µM; Ratio Ki [4]: 29; Activity (Vero [8]): 14%
Cc1cn(Cc2ccc(/C=C/CC(=O)O)cc2)c(=O)[nH]c1=O | 39 µM | Non-toxic | –
Cc1cn(Cc2ccc(/C=C/C(N)=O)cc2)c(=O)[nH]c1=O | 195 µM | Non-toxic | –
O=c1[nH]c(=O)n([C@H]2C[C@H](O)[C@@H](CO)O2)cc1Cl [CHLORODEOXYURIDINE] | 10 µM | – | –
Cc1cn(Cc2ccc(CCC(N)=O)cc2)c(=O)[nH]c1=O | 89 µM | Non-toxic | –
Cc1cn(Cc2ccc(CCCCC(=O)O)cc2)c(=O)[nH]c1=O | 58 µM | Non-toxic | –
Cc1cn([C@@H]2O[C@H](CO)[C@@H](O)[C@H]2O)c(=O)n(Cc2ccccc2)c1=O | 75 µM | – | –
CCCCCCc1ccc(Cn2cc(Cl)c(=O)[nH]c2=O)cc1 | – | Non-toxic | Activity [6]: inactive
COC(=O)CCCc1ccc(Cn2cc(Br)c(=O)[nH]c2=O)cc1 | 52 µM | Non-toxic | –
Cc1cn(Cc2ccc(C#CCCCC(=O)O)cc2)c(=O)[nH]c1=O | 96 µM | Non-toxic | –
Cc1cn(Cc2ccc(Br)cc2)c(=O)[nH]c1=O | – | Non-toxic | –
NC(=O)CCCCc1ccc(Cn2cc(Br)c(=O)[nH]c2=O)cc1 | 35 µM | Non-toxic | –
O=C(O)CCCc1ccc(Cn2cc(Cl)c(=O)[nH]c2=O)cc1 | – | Non-toxic | Ki (Thymidylate kinase [3]): 790 µM; Ratio Ki [4]: 120
Cc1cn(Cc2ccc(CCCC(N)=O)cc2)c(=O)[nH]c1=O | 112 µM | Non-toxic | –
O=C(O)CCCc1ccc(Cn2ccc(=O)[nH]c2=O)cc1 | 202 µM | Non-toxic | –
NC(=O)CCCc1ccc(Cn2cc(Br)c(=O)[nH]c2=O)cc1 | 39 µM | Non-toxic | Activity [7]: inactive
O=C(O)CCCCc1ccc(Cn2cc(Br)c(=O)[nH]c2=O)cc1 | 38 µM | Non-toxic | –
O=C(O)CCCCc1ccc(Cn2cc(Cl)c(=O)[nH]c2=O)cc1 | 16 µM | Non-toxic | Ki (Thymidylate kinase [3]): 122 µM; Ratio Ki [4]: 7.6
